Sampled rows, rich in hits. Any-hit rate of the full collection: about 5.7%.
SKKanGAS inh = inhibitors of SKKanGAS S. pyogenes growth in kanamycin (SK-promoter or general growth effect). BacTiter-Glo, 6 h. inhibition, % at 7.5 µM. 300,000 compounds, 1.3% hits;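 active = mean replicate score, as percent of positive control median, at least 50; inconclusive = mean below 50 but one replicate at or above 50; inactive = mean and every replicate below 50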;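 note: strain carries kanamycin resistance gene driven by streptokinase promoter and grows in 40 µg/ml kanamycin; loss of luminescence reflects streptokinase promoter inhibition or plain growth inhibition; 0% = median of DMSO wells and 100% = positive control at its reference dose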
CSC inhib = blocks cancer stem cells; inhibition, % at 7.5 µM; cancer stem cell-like cells viability, luminescence; 300,000 compounds, 1.1% hits; in the data active = inhibition above about 75%; inconclusive = no clear call, values can overlap the other calls; tested in HMLE shEcad cells
Mdm2 MdmX PPI = disrupts the human Mdm2-MdmX interaction | 330,000 compounds, 3% hits | inhibition, % at 8 µM | O15151+Q00987 | AID 485346 | SaOS-2 split-luciferase Mdm2/MdmX complementation, luminescence;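 active = inhibition of at least 50% at 8 µM in the primary screen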
Target sequence (O15151 whole entry, looked up): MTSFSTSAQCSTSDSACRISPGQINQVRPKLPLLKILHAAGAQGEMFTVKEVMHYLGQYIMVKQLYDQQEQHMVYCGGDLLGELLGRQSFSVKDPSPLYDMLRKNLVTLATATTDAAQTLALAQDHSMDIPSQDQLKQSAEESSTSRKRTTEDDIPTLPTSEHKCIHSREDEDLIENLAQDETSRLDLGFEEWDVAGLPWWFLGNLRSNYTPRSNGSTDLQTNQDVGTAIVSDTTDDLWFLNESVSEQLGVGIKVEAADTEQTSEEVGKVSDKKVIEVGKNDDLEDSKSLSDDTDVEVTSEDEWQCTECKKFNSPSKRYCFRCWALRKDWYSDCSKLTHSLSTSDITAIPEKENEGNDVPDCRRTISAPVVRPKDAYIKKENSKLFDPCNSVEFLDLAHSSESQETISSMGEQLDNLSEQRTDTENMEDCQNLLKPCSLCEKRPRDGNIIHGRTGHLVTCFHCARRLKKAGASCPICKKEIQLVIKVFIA
Target sequence (Q00987 whole entry, looked up): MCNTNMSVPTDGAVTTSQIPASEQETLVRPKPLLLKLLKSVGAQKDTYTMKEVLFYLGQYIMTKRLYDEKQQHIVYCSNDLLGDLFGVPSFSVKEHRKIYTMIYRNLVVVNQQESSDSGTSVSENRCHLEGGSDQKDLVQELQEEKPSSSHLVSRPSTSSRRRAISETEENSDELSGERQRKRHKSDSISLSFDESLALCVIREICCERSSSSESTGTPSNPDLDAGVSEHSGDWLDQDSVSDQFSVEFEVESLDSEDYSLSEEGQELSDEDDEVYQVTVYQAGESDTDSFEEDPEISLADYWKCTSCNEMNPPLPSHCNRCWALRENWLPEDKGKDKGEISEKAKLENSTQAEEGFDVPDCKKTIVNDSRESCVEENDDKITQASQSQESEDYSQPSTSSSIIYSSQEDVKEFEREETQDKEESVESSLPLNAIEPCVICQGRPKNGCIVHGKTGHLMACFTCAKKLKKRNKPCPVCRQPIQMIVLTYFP
Beta apoptosis = beta cell apoptosis inhibition | AID 435005 | protection from apoptosis, % (no concentration beside the values) | INS-1E cytokine-induced death, ATP luminescence, 48 h; percent of positive-control rescue, neutral wells zero | 300,000 compounds, 0.8% hits;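 active = Every replicate reaches about 75%, or at least half do and their mean reaches it too, limit read from the data; inconclusive = At least half of replicates reach the limit but their mean does not; inactive = Under half of replicates reach the limit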;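 note: 0% = cytokine-treated negative control wells and 100% = positive control rescue; higher means more ATP so stronger rescue from cytokine killing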
T cruzi repl = blocks replication of Trypanosoma cruzi | T. cruzi beta-gal in NIH3T3, luminescence, 90 h | inhibition, % (no concentration beside the values) | 300,000 compounds, 1.4% hits;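 active = mean inhibition across valid replicates above about 55%, limit read from the data; inconclusive = mean below that limit but half or more replicates reach it; inactive = mean below it, under half of replicates reach it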;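 note: signal also drops with host cell toxicity which is not excluded here; 0% = plate median of DMSO wells and 100% = zero luminescence signal; higher percent means less beta-gal luminescence so fewer parasites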
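Assay system: NIH/3T3 fibroblasts plus reporter T. cruzi. Amount: NIH/3T3 cells, 5,000 per well. Buffer or medium: DMEM, 2% fetal bovine serum. Doses: compound pinned at 50 nL/well, DMSO. Schedule: ≥90 h infection period, 3 h prior cell attachment. Signal: luminescent β-galactosidase signal after 60 min lysis. Read-out: parasite load inhibition, %.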
Calb FLC = affects C. albicans growth with fluconazole | C. albicans CaCi-2 (fluconazole-resistant clinical isolate) + fluconazole, Alamar Blue growth, 48 h | growth inhibition, % (concentration not given with the values) | 300,000 compounds, 0.57% hits | AID 1979;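 active = growth inhibition above about 58% in most replicates, limit read from the data, passing the limit was not always enough; inconclusive = exactly half the replicates above a set limit; inactive = most replicates below a set limit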;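 note: all wells also contain fluconazole at 8 µg/ml as a sub-toxic cotreatment; 0% = median of DMSO wells and 100% = median of geldanamycin control wells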
* = called active by the depositor.

How did O=C(CSCc1ccc(Cl)cc1)Nc1cc([N+](=O)[O-])ccc1O do in these assays?
SKKanGAS inh: 27; CSC inhib: 38; Mdm2 MdmX PPI: 5; Beta apoptosis: -2; T cruzi repl: -8; Calb FLC: 91*

How did COc1cc(-c2ccc3c(=O)c4ccccc4n(C)c3c2)cc(OC)c1OC do in these assays?
SKKanGAS inh: 44; CSC inhib: 93*; Mdm2 MdmX PPI: 36; Beta apoptosis: 12; T cruzi repl: 11; Calb FLC: -3

Results for COc1ccccc1C(=O)NCCC(=O)Nc1nc2ccccc2[nH]1 ?
SKKanGAS inh: -16; CSC inhib: 5; Mdm2 MdmX PPI: 42; Beta apoptosis: -10; T cruzi repl: -4

Results for O=C(NC(=S)N1CCN(c2c(Cl)cccc2[N+](=O)[O-])CC1)c1cccs1 ?
SKKanGAS inh: 76*; CSC inhib: 58; Mdm2 MdmX PPI: 28; Beta apoptosis: 7; T cruzi repl: 18; Calb FLC: -3

What do the screens show for `CC(=O)/C(C#N)=C1\NC(=O)C(Cc2ccc(F)cc2)S1` (stereo not given)?
SKKanGAS inh: 2; CSC inhib: 4; Mdm2 MdmX PPI: 3; Beta apoptosis: 1; T cruzi repl: -40; Calb FLC: -7

Results for Cc1ccc2oc(=O)c3cnn(CC(=O)N(CCN(C)C)Cc4ccco4)c3c2c1 ?
SKKanGAS inh: -3; CSC inhib: -7; Mdm2 MdmX PPI: 24; Beta apoptosis: 0; T cruzi repl: -18; Calb FLC: -1

Results for Cc1ccc(-c2nn(CCC(=O)O)cc2/C=C\C(=O)c2ccc(Br)cc2)cc1 ?
SKKanGAS inh: 73*; CSC inhib: 61; Mdm2 MdmX PPI: 24; Beta apoptosis: -13; T cruzi repl: 7; Calb FLC: inconclusive

What do the screens show for `Cc1ccc(SCC(=O)N2CC(C)OC(C)C2)cc1` (stereo not given)?
SKKanGAS inh: 8; CSC inhib: 7; Mdm2 MdmX PPI: -3; Beta apoptosis: -15; T cruzi repl: -9; Calb FLC: -2

Results for CC(OC(=O)CNC(=O)c1ccc2ccccc2c1)C(=O)NC1CCCCC1C (stereo not given) ?
SKKanGAS inh: 17; CSC inhib: 2; Mdm2 MdmX PPI: 11; Beta apoptosis: 3; T cruzi repl: -15; Calb FLC: 9

Results for C/C(=N\NC(=O)CCc1ccccc1)C1C(=O)c2ccccc2C1=O ?
SKKanGAS inh: 18; CSC inhib: 8; Mdm2 MdmX PPI: 31; Beta apoptosis: 17; T cruzi repl: 17; Calb FLC: inconclusive

What do the screens show for `CCOC(=O)c1cnc(SCC(=O)Nc2cc(OC)cc(OC)c2)nc1N`?
SKKanGAS inh: 0; CSC inhib: 1; Mdm2 MdmX PPI: 34; Beta apoptosis: 3; T cruzi repl: -5; Calb FLC: 10

Results for CN1CCN(C(=O)c2cnn3c(C(F)(F)F)cc(-c4cccs4)nc23)CC1 ?
SKKanGAS inh: 1; CSC inhib: 27; Mdm2 MdmX PPI: -4; Beta apoptosis: 9; T cruzi repl: 3; Calb FLC: 1

Results for O=C(Cn1cnc2cc([N+](=O)[O-])ccc2c1=O)NCc1ccc(Cl)cc1 ?
SKKanGAS inh: 2; CSC inhib: -4; Mdm2 MdmX PPI: -4; Beta apoptosis: -10; T cruzi repl: 52; Calb FLC: 43

What do the screens show for `COc1cccc(-c2cc(C(=O)N3CCN(C(c4ccccc4)c4ccccc4)CC3)no2)c1`?
SKKanGAS inh: -16; CSC inhib: 54; Mdm2 MdmX PPI: 25; Beta apoptosis: 40; T cruzi repl: 68*; Calb FLC: 2

What do the screens show for `CCC(C)(CN(C)C)OC(=O)c1ccccc1` (stereo not given)?
CSC inhib: -4; Mdm2 MdmX PPI: -13; Beta apoptosis: -5

How did C=CCNC(=O)[C@H]1N2C(=O)c3ccccc3C2SC1(C)C (stereo not given in full) do in these assays?
SKKanGAS inh: 0; CSC inhib: -11; Mdm2 MdmX PPI: 12; Beta apoptosis: 2; T cruzi repl: -10; Calb FLC: -8

How did Cc1ccc2nc(C3CCCN(C(=S)Nc4ccccc4C)C3)[nH]c2c1 (stereo not given) do in these assays?
SKKanGAS inh: -5; CSC inhib: 7; Mdm2 MdmX PPI: 21; Beta apoptosis: 9; T cruzi repl: 67*; Calb FLC: -2

Results for COC(=O)c1c(NC(=O)c2ccccc2)sc2c1CC(C)(C)NC2(C)C ?
SKKanGAS inh: 3; CSC inhib: -5; Mdm2 MdmX PPI: 42; Beta apoptosis: 0; T cruzi repl: 6; Calb FLC: -14

How did Cc1nn2c(SCC(=O)c3cccs3)cc(C(C)(C)C)nc2c1-c1ccccc1 do in these assays?
SKKanGAS inh: 20; CSC inhib: 37; Mdm2 MdmX PPI: 7; Beta apoptosis: 11; T cruzi repl: 59*; Calb FLC: 38

Results for COc1ccc(CNC(=O)Cc2csc(Nc3nc(=S)[nH]c4ccccc34)n2)cc1 ?
SKKanGAS inh: -7; CSC inhib: -7; Mdm2 MdmX PPI: 14; Beta apoptosis: 11; T cruzi repl: 11; Calb FLC: 29

Results for O=C1NC(=Nc2ccccc2Cl)S/C1=C\c1cccc([N+](=O)[O-])c1O ?
SKKanGAS inh: 28; CSC inhib: 34; Mdm2 MdmX PPI: 17; T cruzi repl: 5; Calb FLC: 95*

Results for O=C(NCCN1CCOCC1)c1cccc(S(=O)(=O)N(Cc2ccccc2)c2ccccc2)c1 ?
SKKanGAS inh: 4; CSC inhib: -3; Mdm2 MdmX PPI: 17; Beta apoptosis: 0; T cruzi repl: 2; Calb FLC: -1

Results for CC(=O)c1sc2nc(-c3ccccc3)cc(C)c2c1N ?
SKKanGAS inh: 1; CSC inhib: -6; Mdm2 MdmX PPI: 34; Beta apoptosis: 8; T cruzi repl: 56*; Calb FLC: -28

How did COc1ccc(C(=S)N2CCOCC2)cc1OC(=O)c1ccc(C)cc1 do in these assays?
SKKanGAS inh: 2; Mdm2 MdmX PPI: 14; Beta apoptosis: -5; T cruzi repl: -30; Calb FLC: -4

What do the screens show for `CCCNC(=O)c1onc(CSc2ccc(Cl)cc2)c1C(=O)NCCC(C)C`?
SKKanGAS inh: 30; CSC inhib: 93*; Mdm2 MdmX PPI: 11; Beta apoptosis: 4; T cruzi repl: 33; Calb FLC: -2

How did Cc1ccc(F)c(NC(=O)c2c(-c3ccccc3)noc2C)c1 do in these assays?
SKKanGAS inh: -3; CSC inhib: 14; Mdm2 MdmX PPI: -21; Beta apoptosis: 4; T cruzi repl: -1; Calb FLC: 4

How did CCN(CC)S(=O)(=O)c1cccc(NC(=O)CNc2cccc(S(=O)(=O)N3CCCC3)c2)c1 do in these assays?
SKKanGAS inh: -2; CSC inhib: 13; Mdm2 MdmX PPI: 29; Beta apoptosis: 112*; T cruzi repl: 7; Calb FLC: 2

How did Cc1ccc(CNc2ccc3c(c2)OCO3)cc1 do in these assays?
SKKanGAS inh: -8; CSC inhib: 23; Beta apoptosis: -4; T cruzi repl: 82*; Calb FLC: -29

Screening data as filed in PubChem.
